In ChEMBL document CHEMBL1137333, “Synthesis, radiosynthesis, and biological evaluation of carbon-11 labeled 2beta-carbomethoxy-3beta-(3'-((Z)-2-haloethenyl)phenyl)nortropanes: candidate radioligands for in vivo imaging of the serotonin transporter with positron emission tomography” (J Med Chem, 2006):

How the values were obtained:
Cynomolgus monkey [1] = assay: Ratio of uptake in midbrain to cerebellum of anesthetized cynomolgus monkey after 105 mins; format: ADME, organism-based; conditions: in vivo, 1.75 h
Method in brief: (§1)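 Baseline microPET (Concorde P4) in anesthetized cynomolgus monkey after injection of the [11C]-labelled tracer. Regional time-activity curves were taken, and each region's uptake was divided by cerebellum uptake (low-SERT reference) at 65, 85 and 105 min postinjection.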

Cynomolgus monkey [2] = assay: Uptake in anesthetized cynomolgus monkey medulla after 22.5 mins; format: ADME, organism-based, Medulla of organ; conditions: in vivo, 0.375 h
Method in brief: (§2)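 Baseline microPET scan (P4 scanner) of anesthetized cynomolgus monkeys after injection of the carbon-11 labelled nortropane tracer. Two baseline studies were run per tracer. Radioactivity was followed over time in regional brain time-activity curves.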

Cynomolgus monkey [3] = assay: Uptake in anesthetized cynomolgus monkey putamen after 15.5 mins; format: ADME, organism-based; conditions: in vivo
Method in brief: (§3)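 Baseline microPET (Concorde P4) scan in anesthetized cynomolgus monkeys after injection of the carbon-11 labeled tracer, with no chase drug. Regional brain time-activity curves were followed over the scan. Tracer radiochemical purity and specific activity were determined by analytical HPLC at the time of injection.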

Cynomolgus monkey [4] = assay: Uptake in anesthetized cynomolgus monkey thalamus after 105.0 mins; format: ADME, organism-based; conditions: in vivo, 1.75 h; method in brief: as §3
Cynomolgus monkey [5] = assay: Uptake in anesthetized cynomolgus monkey frontal after 15.5 mins; format: ADME, organism-based, Frontal cortex; conditions: in vivo; method in brief: as §2
Cynomolgus monkey [6] = assay: Ratio of uptake in frontal to cerebellum of anesthetized cynomolgus monkey after 85 mins; format: ADME, organism-based; conditions: in vivo; method in brief: as §1
Cynomolgus monkey [7] = assay: Uptake in anesthetized cynomolgus monkey frontal after 9.5 mins; format: ADME, organism-based, Frontal cortex; conditions: in vivo; method in brief: as §2
Cynomolgus monkey [8] = assay: Uptake in anesthetized cynomolgus monkey caudate after 0.5 mins; format: ADME, organism-based, Caudate nucleus; conditions: in vivo
Method in brief: (§4)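 Baseline microPET (Concorde P4) regional brain time-activity curves in anesthetized cynomolgus monkey following injection of the [11C]-labelled tracer, with radioactivity followed over the scan.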

Cynomolgus monkey [9] = assay: Uptake in anesthetized cynomolgus monkey putamen after 45.0 mins; format: ADME, organism-based; conditions: in vivo, 0.75 h; method in brief: as §3
Cynomolgus monkey [10] = assay: Uptake in anesthetized cynomolgus monkey cerebellum after 18.5 mins; format: ADME, organism-based, Macaca mulatta; conditions: rhesus monkey, in vivo; method in brief: as §4
Cynomolgus monkey [11] = assay: Ratio of uptake in pons to cerebellum of anesthetized cynomolgus monkey after 85 mins; format: ADME, organism-based; conditions: in vivo; method in brief: as §1
Cynomolgus monkey [12] = assay: Uptake in anesthetized cynomolgus monkey pons after 27.5 mins; format: ADME, organism-based; conditions: in vivo; method in brief: as §3
Cynomolgus monkey [13] = assay: Uptake in anesthetized cynomolgus monkey medulla after 3.5 mins; format: ADME, organism-based, Medulla of organ; conditions: in vivo; method in brief: as §2
Cynomolgus monkey [14] = assay: Ratio of uptake in medulla to cerebellum of anesthetized cynomolgus monkey after 105 mins; format: ADME, organism-based; conditions: in vivo, 1.75 h; method in brief: as §1
Cynomolgus monkey [15] = assay: Uptake in anesthetized cynomolgus monkey medulla after 65.0 mins; format: ADME, organism-based, Medulla of organ; conditions: in vivo; method in brief: as §2
Cynomolgus monkey [16] = assay: Ratio of uptake in occipital to cerebellum of anesthetized cynomolgus monkey after 65 mins; format: ADME, organism-based; conditions: in vivo; method in brief: as §1
Cynomolgus monkey [17] = assay: Uptake in anesthetized cynomolgus monkey frontal after 4.5 mins; format: ADME, organism-based, Frontal cortex; conditions: in vivo, 0.075 h; method in brief: as §2
Cynomolgus monkey [18] = assay: Uptake in anesthetized cynomolgus monkey frontal after 35.0 mins; format: ADME, organism-based, Frontal cortex; conditions: in vivo; method in brief: as §2
Cynomolgus monkey [19] = assay: Ratio of uptake in pons to cerebellum of anesthetized cynomolgus monkey after 105 mins; format: ADME, organism-based; conditions: in vivo, 1.75 h; method in brief: as §1
Cynomolgus monkey [20] = assay: Uptake in anesthetized cynomolgus monkey medulla after 6.5 mins; format: ADME, organism-based, Medulla of organ; conditions: in vivo; method in brief: as §2
Cynomolgus monkey [21] = assay: Uptake in anesthetized cynomolgus monkey occipital after 85.0 mins; format: ADME, organism-based, Macaca mulatta, Occipital cortex; conditions: rhesus monkey, in vivo; method in brief: as §2
Cynomolgus monkey [22] = assay: Uptake in anesthetized cynomolgus monkey caudate after 45.0 mins; format: ADME, organism-based, Caudate nucleus; conditions: in vivo, 0.75 h; method in brief: as §4
Cynomolgus monkey [23] = assay: Uptake in anesthetized cynomolgus monkey putamen after 12.5 mins; format: ADME, organism-based; conditions: in vivo; method in brief: as §3
Cynomolgus monkey [24] = assay: Uptake in anesthetized cynomolgus monkey medulla after 1.5 mins; format: ADME, organism-based, Medulla of organ; conditions: in vivo, 0.025 h; method in brief: as §2
Cynomolgus monkey [25] = assay: Uptake in anesthetized cynomolgus monkey medulla after 9.5 mins; format: ADME, organism-based, Medulla of organ; conditions: in vivo; method in brief: as §2
Cynomolgus monkey [26] = assay: Uptake in anesthetized cynomolgus monkey caudate after 115.0 mins; format: ADME, organism-based, Caudate nucleus; conditions: in vivo; method in brief: as §4
Cynomolgus monkey [27] = assay: Uptake in anesthetized cynomolgus monkey occipital after 55.0 mins; format: ADME, organism-based, Occipital cortex; conditions: in vivo; method in brief: as §2
Cynomolgus monkey [28] = assay: Uptake in anesthetized cynomolgus monkey caudate after 35.0 mins; format: ADME, organism-based, Caudate nucleus; conditions: in vivo; method in brief: as §4
Cynomolgus monkey [29] = assay: Ratio of uptake in thalamus to cerebellum of anesthetized cynomolgus monkey after 85 mins; format: ADME, organism-based; conditions: in vivo; method in brief: as §1
Cynomolgus monkey [30] = assay: Uptake in anesthetized cynomolgus monkey occipital after 65.0 mins; format: ADME, organism-based, Macaca mulatta, Occipital cortex; conditions: rhesus monkey, in vivo; method in brief: as §2
Cynomolgus monkey [31] = assay: Uptake in anesthetized cynomolgus monkey pons after 95.0 mins; format: ADME, organism-based; conditions: in vivo; method in brief: as §3
Cynomolgus monkey [32] = assay: Ratio of uptake in putamen to cerebellum of anesthetized cynomolgus monkey after 105 mins; format: ADME, organism-based; conditions: in vivo, 1.75 h; method in brief: as §1
Cynomolgus monkey [33] = assay: Uptake in anesthetized cynomolgus monkey occipital after 2.5 mins; format: ADME, organism-based, Macaca mulatta, Occipital cortex; conditions: rhesus monkey, in vivo; method in brief: as §2
Cynomolgus monkey [34] = assay: Uptake in anesthetized cynomolgus monkey frontal after 27.5 mins; format: ADME, organism-based, Frontal cortex; conditions: in vivo; method in brief: as §2

Compound: [11CH3]OC(=O)[C@@H]1C2CCC(C[C@@H]1c1cccc(/C=C/I)c1)N2 (some centres undefined)
- Ratio (Cynomolgus monkey [1]): 2.4
- Drug uptake (Cynomolgus monkey [2]): 6.95
- Drug uptake (Cynomolgus monkey [3]): 6.17
- Drug uptake (Cynomolgus monkey [4]): 6.3
- Drug uptake (Cynomolgus monkey [5]): 3.69
- Ratio (Cynomolgus monkey [6]): 1.1
- Drug uptake (Cynomolgus monkey [7]): 3.33
- Drug uptake (Cynomolgus monkey [8]): 0.01
- Drug uptake (Cynomolgus monkey [9]): 7.16
- Drug uptake (Cynomolgus monkey [10]): 5.74
- Ratio (Cynomolgus monkey [11]): 1.6
- Drug uptake (Cynomolgus monkey [12]): 5.94
- Drug uptake (Cynomolgus monkey [13]): 2.62
- Ratio (Cynomolgus monkey [14]): 2.1
- Drug uptake (Cynomolgus monkey [15]): 6.94
- Ratio (Cynomolgus monkey [16]): 0.9
- Drug uptake (Cynomolgus monkey [17]): 1.91
- Drug uptake (Cynomolgus monkey [18]): 4.13
- Ratio (Cynomolgus monkey [19]): 1.8
- Drug uptake (Cynomolgus monkey [20]): 5.28
- Drug uptake (Cynomolgus monkey [21]): 4
- Drug uptake (Cynomolgus monkey [22]): 5.77
- Drug uptake (Cynomolgus monkey [23]): 5.9
- Drug uptake (Cynomolgus monkey [24]): 0.39
- Drug uptake (Cynomolgus monkey [25]): 6.22
- Drug uptake (Cynomolgus monkey [26]): 4.84
- Drug uptake (Cynomolgus monkey [27]): 4.58
- Drug uptake (Cynomolgus monkey [28]): 5.74
- Ratio (Cynomolgus monkey [29]): 1.8
- Drug uptake (Cynomolgus monkey [30]): 4.4
- Drug uptake (Cynomolgus monkey [31]): 5.84
- Ratio (Cynomolgus monkey [32]): 2.1
- Drug uptake (Cynomolgus monkey [33]): 0.85
- Drug uptake (Cynomolgus monkey [34]): 4.09
